Experimental data published in the EternaBench riboswitch data.

Tested on: MS2 coat protein
Assay: apparent Kd, MS2 coat protein; higher = weaker binding; RNA-MaP array; FMN 200 µM where present
Outline: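 On Illumina sequencing-chip clusters, designs were transcribed by stalled E. coli RNA polymerase and titrated with SNAP-549-labelled MS2 coat protein (0.7 or 1.5 nM, doubling to 3 µM), without and then with constant ligand, in 100 mM Tris-HCl pH 7.5, 80 mM KCl, 4 mM MgCl2, BSA, DTT, yeast tRNA and Tween-20. Apparent Kd is the median of filtered per-cluster curve fits to green signal normalised to red-channel RNA signal and control-cluster median Fmax.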

[1] = designed as: OFF switch for flavin mononucleotide, no ligand
[2] = ligand present: flavin mononucleotide, designed as: OFF switch for flavin mononucleotide
[3] = designed as: ON switch for flavin mononucleotide, no ligand
[4] = ligand present: flavin mononucleotide, designed as: ON switch for flavin mononucleotide

| Sequence | apparent Kd [1] [µM] | apparent Kd [2] [µM] | apparent Kd [3] [µM] | apparent Kd [4] [µM] |
| --- | --- | --- | --- | --- |
| AGUCUGCUAGGAUAUACAUGAGGAUCACCCAUGUCUAUCAAUAGACUAUUAACCUGGUGUAGAAGGAGCUUGUA | 0.0112 | 0.0144 | – | – |
| AGUGCGUAUGUGAGGAUAUGCUGGUCCUUGGCUCGGCAGAAGGCACAUGAGGAUCACCCAUGUGGUGUCGUACC | 0.033 | 0.151 | – | – |
| AGUGGCCGAGGAUAUACGGACGUGUCGCCGGGUGUCGUGGGACAUGAGGAUCACCCAUGUAGAAGGUGGUUGUU | 0.17 | 0.219 | – | – |
| AGUGUCAUCGAGAAGGCCUCAACAUGAGGAUCACCCAUGUUGCAAAAUGGGAGGAUAUCGAAAAUACAGCUACGUUUCGUAGCA | – | – | 0.0219 | 0.0053 |
| AGUGUCGGCACAGGAUAUGAGAUGCCGGCAGACAUGAGGAUCACCCAUGUAAGCGAACCAGGCAGUCAGAAGGGUGAUCGACGA | – | – | 0.119 | 0.0269 |
| AGUGUGUGGCAGGAUAUGCGAUUUGUCGGUGUAGCAGAAGGGUCUACAUGAGGAUCACCCAUGUGUGCGGUUGA | 0.438 | 0.446 | – | – |
| AGUUAAUGCACAUGAGGAUCACCCAUGUCACUUUAUAGGAGACAGGAUAUGCAUGCCAUCAAUGUGCAGAAGGGUCACCACCGA | – | – | 0.0856 | 0.147 |
| AUAAAUCAUGUAGGAUAUGCGUGGCGAAGCUAUGCAGAAGGACAUGAGGAUCACCCAUGUCUGUCCGUCUGCGUACAGACGGAA | 0.0293 | 0.274 | – | – |
| AUAAUACAUGAGGAUCACCCAUGUAAUUUAACUUGUAAGAUCAAGGAUAUCAGCUCGAAUAGAGCUGAGAAGGUGAUCACAUGU | – | – | 0.169 | 0.295 |
| AUAAUGUAAGGAUAUCAGUCGACUAGCCUCGGCUAGUCGACUGAGAAGGUACAUGAGGAUCACCCAUGUGUUCC | 0.14 | 0.766 | – | – |
| AUAAUUAUAUAUUUGGCAAGAAUCAGAAGGCGUUACAUGAGGAUCACCCAUGUUUUGUAUAGUAACGAGGAUAUGAUAUGGAAA | 0.0163 | 0.0127 | – | – |
| AUAAUUUUAUAAUUCUAUUUAUUCAGAAGGCAUAACAUGAGGAUCACCCAUGUAAAUUAAUGUUAUGAGGAUAUGAUUUGGUUA | 0.0186 | 0.13 | – | – |
| AUAAUUUUAUAUAUCUUAUUUAUCAGAAGGCAUAACAUGAGGAUCACCCAUGUAUAUUAUUGUUAUGAGGAUAUGAUUUAGUUA | 0.0101 | 0.0583 | – | – |
| AUACAAAGCACAGGAUAUGGGAGUGAGAAUCAUGCUGCGAAUUGAUUCGGACCAGAAGGGUGCACAUGAGGAUCACCCAUGUAC | – | – | 0.185 | 0.0776 |
| AUACAUCUUCGAGGAUAUCGGUGAUAAAUUUUACGAGAAGGCGAUGAAAGAUAUAAUCUUAUAUACAUGAGGAUCACCCAUGUU | – | – | 0.026 | 0.0241 |
| AUACAUGAGGAUCACCCAUGUAAUUAAUUAACUAGUAAGAUCUAGGAUAUCAGCUCGAAUAGAGCUGAGAAGGAGAUCACAUGU | – | – | 0.034 | 0.0155 |
| AUACAUGAGGAUCACCCAUGUCAGCGGCAGUGCUGCAGAUCAAGAAGGGAUCCCGUGGGCCGGGAUCAGGAUAUUGAUCCUGCA | – | – | 0.105 | 0.0186 |
| AUACCACGAGGAUAUCGUCUAUUUCACAUGAGGAUCACCCAUGUUAUCCUUGUUUCGUUUCGAGAAGGCGUGUUUU | 0.0475 | 0.11 | – | – |
| AUACCUUAUGAGAAGGCGAUUAUGAAACAUGAUCGAGGAUAUCAUGUAAACAUGAGGAUCACCCAUGUAUGGGUAUUAUGGUAC | – | – | 0.05 | 0.0116 |
| AUAGAAGACUAGAAGGACCUAGUUGUAUAUUGUCGAGGUAUAUAGUUAGGUAGGAUAUGGGACAUGAGGAUCACCCAUGUCUUG | – | – | 0.00851 | 0.00775 |
| AUAGGACGAAACAUGAGGAUCACCCAUGUGUUAUAAUUAAUAUAGGAUAUGUUUAUACUUUUUGGGCAGAAGGAUGAUAAUGCU | – | – | 0.0166 | 0.0147 |
| AUAGUAUAGCAAGGAUAUCGAUUUAGUUUGUUACGAGAAGGUGCUUUAGUUUAUACCUCUUGUUUACAUGAGGAUCACCCAUGU | 0.0231 | 0.0206 | – | – |
| AUAUAUAUUAGAGGAUAUGUGUUCAUGUUACAUGAGGAUCACCCAUGUUUAGGUUGAUUUAUCUUACAGAAGGCUAUACAAUCA | 0.0715 | 0.076 | – | – |
| AUAUUAUUGAUCCAUUUUUUCAACAUGAGGAUCACCCAUGUGCAGGAUAUCGUGAUUAUUAUCAACGAGAAGGGCAAAUUCAUU | 0.0765 | 0.234 | – | – |
| AUCAGCUCGUCAGGAUAUAAGUCACUGCGUCAGCAGUGUGGUAAGAUCACAUGAGGAUCACCCAUGUAGAAGGGACGAGCUGAU | 0.0118 | 0.0467 | – | – |
| AUCAGCUCGUCAGGAUAUACGUCACUGCGUCAGCAGUGUGGUAAGAUCACAUGAGGAUCACCCAUGUAGAAGGGACGAGCUGAA | 0.0143 | 0.267 | – | – |
| AUCAGCUCGUCAGGAUAUACGUCACUGCGUCAGCAGUGUGGUAAGCUCACAUGAGGAUCACCCAUGUAGAAGGGACGAGCUGAU | 0.00648 | 0.0229 | – | – |
| AUCAGCUCGUCAGGAUAUACGUCACUGCGUCAGCAGUGUGGUAUGAUCACAUGAGGAUCACCCAUGUAGAAGGGACGAGCUGAU | 0.00862 | 0.132 | – | – |

| Sequence | apparent Kd [1] [µM] | apparent Kd [2] [µM] | apparent Kd [3] [µM] | apparent Kd [4] [µM] |
| --- | --- | --- | --- | --- |
| AUCAGCUCGUCAGGAUAUACGUCACUGCUUCGGCAGUGUAUUAAGAUCACAUGAGGAUCACCCAUGUAGAAGGGACGAGCUGAU | 0.0217 | 0.226 | – | – |
| AUCAGCUCGUCAGGAUAUACGUUACUGCGUCAGCAGUGUGGUAAGAUCACAUGAGGAUCACCCAUGUAGAAGGGACGAGCUGAU | 0.0618 | 0.653 | – | – |
| AUCAGCUCGUGAGGAUAUACAACACUGCUUCGGCAGUGUAUUAAGAUCACAUGAGGAUCACCCAUGUAGAAGGCACGAGCUGAU | 0.0135 | 0.278 | – | – |
| AUCAUGUAAGGAUAUCUGACAUGUGACGAAAGUCACUGUUCAGAGAAGGUACAUGAGGAUCACCCAUGUAGAAC | 0.0722 | 0.133 | – | – |
| AUCAUGUAAGGAUAUCUUACAUGUGACUUCGGUCACAGUUAAGAGAAGGUACAUGAGGAUCACCCAUGUAUAAC | 0.028 | 0.0453 | – | – |
| AUCCAGGUAACAUGAGGAUCACCCAUGUUCCUUCGCUCUGGCAAGGAUAUGAAGGGAUUGUCCCAUCAGAAGGUGCAUGGGUGC | – | – | 0.023 | 0.0199 |
| AUCCGGCGUGUAGGAUAUGGAAAAAAUUAGGAUCCAGAAGGACAUGAGGAUCACCCAUGUACAUGUAAACAGUCAUCACCGGAA | 0.0335 | 0.0517 | – | – |
| AUCCUGCGAGGAUAUACAUAAUUUUUUUCAUUUGGUUGCGAACAUGAGGAUCACCCAUGUAGAAGGUGCUUCAC | 0.0667 | 0.0625 | – | – |
| AUCGGCAACACCAUGGUGGAUCCUGAGGAUAUGAAAAGCUACAUGAGGAUCACCCAUGUCCCGCGUCAGAAGGCAGGUUUGAUC | – | – | 0.138 | 0.017 |
| AUCGGUCCGUAGAAGGGUGACAUGAGGAUCACCCAUGUGCCGUGGGCAUUUAUGCCUCCACGGCCACAGGAUAUACGGAGUUGA | – | – | 0.054 | 0.0368 |
| AUCGUAACUUCGUGUCCACAUGAGGAUCACCCAUGUGCUACAAGAAGGGCCCGGGUCGGGUUAGGGCAGGAUAUUGUGUGCACA | 0.00915 | 0.0191 | – | – |
| AUCGUUCGAGAGAAGGGAACAUGAGGAUCACCCAUGUUACCUCACCUGGUGACGGAACUCCAAGUUCAGGAUAUCUCGAGCAAU | 0.00538 | 0.00825 | – | – |
| AUGAAGAGGCAAGGAUAUCGAGUGCUGGGCCUAUACAUGAGGAUCACCCAUGUCCUGGCAGGACGUGAGAAGGUGUAUCUAAUA | – | – | 0.217 | 0.343 |
| AUGACAGGCAAAGCGCAACGGCAAACAUGAGGAUCACCCAUGUAGGAUAUGCUACACAAAGUGUAGCAGAAGGACAUACGACGA | 0.0364 | 0.0752 | – | – |
| AUGACAUGCAGAGCGCAACGGCGUACAUGAGGAUCACCCAUGUAGGAUAUACUACACAAAGUGUAGUAGAAGGACAUGCGACGG | 0.0308 | 0.0508 | – | – |
| AUGAUUAUAUUAUACAUGAGGAUCACCCAUGUUAUAAGUCAUGAGGAUAUGGUAUUGUAGUUUUUCCAGAAGGCAUUUAACUUA | – | – | 0.00791 | 0.00547 |
| AUGCCCUGAGGAUAUCUCAUCUCGCACAUGAGGAUCACCCAUGUUCUUCUCUGGGUUUCGAGAGAAGGCAGGCCUA | 0.701 | 0.366 | – | – |
| AUGCCGUGCAGAGCGCGACGGCGAACAUGAGGAUCACCCAUGUAGGAUAUACUACACAAAGUGUAGUAGAAGGACGUGCGACAA | 0.0246 | 0.0386 | – | – |
| AUGCCGUGCAGAGCGCGACGGCGUACAUGAGGAUCACCCAUGUAGGAUAUACUACACAAAGUGUAGUAGAAGGACGUGCGACUG | 0.0306 | 0.0334 | – | – |
| AUGCGGUCAGGAUAUGCAUGGCGGGACUUGCGUCGUGGCGUGGAGAAGGGACAUGAGGAUCACCCAUGUGGAGU | 0.079 | 0.0452 | – | – |
| AUGCUAUACGAAGGAUAUGGUUACAUGAGGAUCACCCAUGUUAUGAUUGGUUACUUGUUUAGUUUCCAGAAGGUCGUAUAGCUA | 0.0581 | 0.232 | – | – |
| AUGCUCAGAGGAUAUACAUGAGGAUCACCCAUGUGUUACCGAGGAGUACGGUCGUCACGUAGAAGGCUGGGUAA | 0.0179 | 0.0588 | – | – |
| AUGCUGUCAGGAUAUCGUUAAUUUAGUUGUUUGUAUUAGUUCGAGAAGGGACAUGAGGAUCACCCAUGUUUGUA | 0.0308 | 0.0374 | – | – |
| AUGGAUAUCACAGGAUAUGCCAGGGAUACCCUGGCAGAAGGGUGAUCCAUCCUAUGUAAAUACAUGAGGAUCACCCAUGUGUCC | – | – | 0.0517 | 0.0436 |
| AUGGUUCUCGUAGGAUAUGUAGGAUAUGCCUACAUGAGGAUCACCCAUGUUCGCAUGGCAGAAGGACAGAAGGACGAUCACCAA | – | – | 0.365 | 0.0192 |
| AUGUUACAUGAGGAUCACCCAUGUGAGGAUAUGUGUACCGGUAAAAAAGUGUCUGGCCACAGAAGGCAUUUGGA | 0.0294 | 0.033 | – | – |
| AUUAAUCAGCAGGAUAUAAGUAUCUGAUGGUGGUUAGAAGGGCUGACAUGAGGAUCACCCAUGUGCUCUUCGUG | 0.0114 | 0.0138 | – | – |
